Measured values collected from several papers.
Lines come from different studies, so protocols differ.
Target: Mitogen-activated protein kinase kinase kinase kinase 2 (MAP4K2, Homo sapiens, UniProt Q12851)
Sequence (Q12851 1-820, as in one of the studies): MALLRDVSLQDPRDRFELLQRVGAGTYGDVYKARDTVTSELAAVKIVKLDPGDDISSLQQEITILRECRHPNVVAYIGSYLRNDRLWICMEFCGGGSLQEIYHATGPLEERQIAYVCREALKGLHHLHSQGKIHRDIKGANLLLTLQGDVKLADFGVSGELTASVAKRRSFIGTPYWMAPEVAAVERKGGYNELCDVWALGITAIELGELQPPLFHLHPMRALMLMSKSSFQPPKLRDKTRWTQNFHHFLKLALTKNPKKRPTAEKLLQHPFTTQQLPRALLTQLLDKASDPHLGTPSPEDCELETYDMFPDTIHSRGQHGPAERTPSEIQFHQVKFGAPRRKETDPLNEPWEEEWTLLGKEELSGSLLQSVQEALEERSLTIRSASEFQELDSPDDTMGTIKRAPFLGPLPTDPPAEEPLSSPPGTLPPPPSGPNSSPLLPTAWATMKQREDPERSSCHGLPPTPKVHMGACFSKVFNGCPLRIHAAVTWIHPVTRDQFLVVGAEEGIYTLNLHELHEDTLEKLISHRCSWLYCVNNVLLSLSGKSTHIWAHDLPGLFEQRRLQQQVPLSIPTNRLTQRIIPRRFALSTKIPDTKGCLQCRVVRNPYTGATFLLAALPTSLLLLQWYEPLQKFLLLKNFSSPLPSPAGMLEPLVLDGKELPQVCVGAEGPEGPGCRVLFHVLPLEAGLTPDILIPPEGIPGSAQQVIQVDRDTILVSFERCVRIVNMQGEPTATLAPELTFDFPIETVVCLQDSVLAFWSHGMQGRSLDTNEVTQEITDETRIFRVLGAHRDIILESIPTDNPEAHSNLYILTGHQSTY

O=c1[nH]c2ccccc2n1C1CCN(Cc2ccc(-c3[nH]c4cc5ncnc5cc4nc3-c3ccccc3)cc2)CC1
remaining signal (cell-free assay; 0.5 µM): 105%

Cn1cc(-c2cc(F)cc(N3CCn4c(cc5c4CCCC5)C3=O)c2CO)cc(Nc2ccc(N3CCN(C4COC4)CC3)cn2)c1=O
inhibition (enzyme activity; inhibitor; 0.1 µM): 2%

CC(C)(C)c1cc(C=C(C#N)C#N)cc(Br)c1O
remaining activity (enzyme activity; inhibitor; 0.5 µM): 113%

Cn1cncc1[C@@](O)(COc1ccc(C#N)cc1-c1ccc(OC(F)(F)F)cc1)c1ccc(C#N)cc1
remaining binding (cell-free assay; competition with immobilised ligand; 1 µM): 100%

Nc1ncc(-c2nc(N3CCOCC3)nc(N3CCOCC3)n2)c(C(F)F)n1
remaining binding (binding; competition with immobilised ligand; 10 µM): 78%

N#CC1(c2ccccn2)CCN(Cc2cc(C(=O)O)c(=O)n3ccccc23)CC1
remaining binding (cell-free assay; competition with immobilised ligand; 1 µM): 81%

COc1ncccc1-c1cnn2ccc(N3CCN(C(=O)OC(C)C)CC3)nc12
remaining binding (binding; competition with immobilised ligand; 1 µM): 65%

Cc1nn(C)cc1-c1nc2c(N3CCN(Cc4ccc(Cl)cc4)CC3)c(Cl)cnc2[nH]1
remaining binding (binding; competition with immobilised ligand; 1 µM): 85%

COc1cc(Nc2ncc(F)c(Nc3ccc4c(n3)NC(=O)C(C)(C)O4)n2)cc(OC)c1OC
inhibition (binding; competition with immobilised ligand; 10 µM): 85%
